Data reported in ChEMBL document CHEMBL1777714, “Optimization of triazoles as novel and potent nonphlorizin SGLT2 inhibitors” (Bioorg Med Chem Lett, 2011).
In brackets after ≈: the same amount, converted by molar mass.

Assays:
[1] = Tmax in rat at 100 mg/kg, sc; type: ADME, organism-based; parameters: dose 100 mg/kg, route subcutaneous; details: in vivo
[2] = Solubility of the compound in phosphate buffered saline; type: physicochemical
In short: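 Solubility measured in PBS buffer, reported in µg/mL.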

[3] = Cmax in rat at 100 mg/kg, sc; type: ADME, organism-based; parameters: dose 100 mg/kg, route subcutaneous; details: in vivo
Rattus norvegicus [4] = test: AUC (0 to 24 hrs) in rat at 100 mg/kg, sc; type: ADME, organism-based, Plasma; parameters: time < 24 hr, dose 100 mg/kg, route subcutaneous; details: in vivo
Rattus norvegicus [5] = test: AUC (0 to 24 hrs) in rat at 70 mg/kg, sc; type: ADME, organism-based, Plasma; parameters: time < 24 hr, dose 70 mg/kg, route subcutaneous; details: in vivo
[6] = Tmax in rat at 70 mg/kg, sc; type: ADME, organism-based; parameters: dose 70 mg/kg, route subcutaneous; details: in vivo
[7] = Cmax in rat at 70 mg/kg, sc; type: ADME, organism-based; parameters: dose 70 mg/kg, route subcutaneous; details: in vivo

solubility [2]	other results	Compound
64 µg/mL (≈ 170 µM)	Tmax [1]: 8 h; Cmax [3]: 1050 nM; AUC (Rattus norvegicus [4]): 16.2 µM·h	CCCn1c(CN2C(=O)COc3c(C)cc(C)cc32)nnc1-c1ccccn1
80 µg/mL (≈ 181 µM)		CCCn1c(CN2C(=O)COc3c2cc(Cl)cc3[N+](=O)[O-])nnc1-c1ncccc1C
2 µg/mL (≈ 4.52 µM)		CCCn1c(CN2C(=O)COc3c2cc(C)cc3[N+](=O)[O-])nnc1-c1ccc(Cl)cn1
1.1 µg/mL (≈ 2.67 µM)		CCCn1c(CN2C(=O)COc3c(C)cc(C)cc32)nnc1-c1ccc(Cl)cn1
35 µg/mL (≈ 84 µM)	AUC (Rattus norvegicus [5]): 61.6 µM·h; Tmax [6]: 24 h; Cmax [7]: 3500 nM	CCCn1c(CN2C(=O)COc3c(C)cc(C)cc32)nnc1C1Cc2ccccc2C1
19 µg/mL (≈ 45.6 µM)		CCCn1c(CN2C(=O)COc3c(C)cc(C)cc32)nnc1[C@@H]1C[C@H]1c1ccccc1
2.2 µg/mL (≈ 4.25 µM)		O=C1COc2c(cc(Cl)cc2[N+](=O)[O-])N1Cc1nnc(-c2ccc(Cl)cn2)n1CCC(F)(F)F
1.6 µg/mL (≈ 3 µM)		O=C1COc2c(Cl)cc(Cl)cc2N1Cc1nnc(CCc2ccc(Cl)cc2)n1CCC(F)(F)F
1 µg/mL (≈ 2.16 µM)		CCCn1c(CN2C(=O)COc3c2cc(Cl)cc3[N+](=O)[O-])nnc1-c1ccc(Cl)cn1
23 µg/mL (≈ 53.4 µM)		CCCn1c(CN2C(=O)COc3c(C)cc(C)cc32)nnc1[C@@H]1CCc2ccccc2C1
